Key:
[1] = Aqueous stability assessed as decomposition time at pH 2.0; type: physicochemical; settings: buffer
Procedure, shortened: (§1)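 Each sample dissolved in aqueous solution at pH 2.0, 7.4 or 11.5 (final 10^-2 mM) and held at room temperature for up to 200 h. Decomposition followed by TLC (CHCl3/CH3OH, 20:1). Value is the time at which decomposition appeared.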

Plasma [2] = assay: Thrombolytic activity in rabbit plasma assessed as euglobulin clot lysis time at 4.5 uM; type: functional, Oryctolagus cuniculus
Procedure, shortened: (§2)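 Rabbit plasma diluted 1:20 in water and precipitated at pH 5.7 with 0.25% acetic acid for 30 min at 4 °C. Centrifuged at 2000g for 15 min. […] Sample added and time to clot lysis recorded.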

Aorta [3] = assay: Nitric oxide radical scavenging activity in rat aortic strip assessed as inhibition of acetylcholine-induced vasorelaxation at 1 uM; type: functional, tissue-based
Rattus norvegicus [4] = assay: Antithrombotic activity in Wistar rat assessed as dry thrombus weight at 5 umol/kg
Rattus norvegicus [5] = assay: Antithrombotic activity in Wistar rat assessed as wet thrombus weight at 5 umol/kg; type: functional
Procedure, shortened: (§3)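 Male Wistar rats (250–300 g) anesthetized with pentobarbital sodium (80.0 mg/kg, ip). The right carotid artery and left jugular vein were cannulated via a polyethylene tube containing a thread, filled with NS or compound dissolved in NS (vehicle NS). Blood shunted 15 min. The thread was weighed wet, then after 2 weeks in a desiccator weighed dry. n = 10, ANOVA.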

Rattus norvegicus [6] = assay: Thrombolytic activity in Wistar rat assessed as reduction in thrombus weight at 10 umol/kg; type: functional
Procedure, shortened: (§4)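 Male Wistar rats (200–300 g) anesthetized with pentobarbital sodium (80.0 mg/kg, ip). A steel helix was left 15 min in 1.0 ml carotid artery blood, and the helix with thrombus was weighed. It was placed in a polyethylene tube filled with heparin sodium (50 IU/ml NS) inserted into the left jugular vein. Heparin was injected, then compound dissolved in NS. Read-out is reduction in thrombus weight.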

PC-12 [7] = assay: Radical scavenging activity in rat PC12 cells assessed as inhibition of hydrogen peroxide radical-induced cell damage by MTT assay; type: functional, cell-based
Procedure, shortened: (§5)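 PC12 cells grown in DMEM with 10% heat-inactivated horse serum, 5% FBS and 1.0 mM pyruvate at 37 °C, 5% CO2. Seeded at 20,000 cells/well on poly-L-lysine and attached 24 h. Pretreated 1 h with 12.5–200 µM compound. Damage induced by SNP 2 mM for 2 h (NO), H2O2 1 mM for 1 h, or H2O2 1 mM/Fe(II) 30 µM for 1 h (·OH). Media replaced, cells incubated 14 h, survival measured by MTT.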

[8] = Aqueous stability assessed as decomposition time at pH 11.5; type: physicochemical; settings: buffer; procedure, shortened: as §1
Aorta [9] = assay: Nitric oxide radical scavenging activity in rat aortic strip assessed as inhibition of acetylcholine-induced vasorelaxation at 100 uM; type: functional, tissue-based
Blood [10] = assay: Inhibition of 0.1 uM adenosine diphosphate-induced platelet aggregation in rabbit blood; type: functional, Oryctolagus cuniculus
Procedure, shortened: (§6)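 Platelet-rich plasma made by centrifuging normal rabbit blood anticoagulated with sodium citrate (3.8% final). Platelets adjusted to 2×10^5/µl with autologous plasma. Aggregation induced by PAF or ADP (final 10^-5–10^-7 M) and read by turbidimetry in an aggregometer. Maximal aggregation rate (Am%) taken as peak height of the curve.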

Aorta [11] = assay: Nitric oxide radical scavenging activity in rat aortic strip assessed as inhibition of acetylcholine-induced vasorelaxation at 10 uM; type: functional, tissue-based
Blood [12] = assay: Inhibition of 0.1 uM platelet activating factor-induced platelet aggregation in rabbit blood; type: functional, Oryctolagus cuniculus; procedure, shortened: as §6
PC-12 [13] = assay: Radical scavenging activity in rat PC12 cells assessed as inhibition of nitric oxide radical-induced cell damage by MTT assay; type: functional, cell-based; procedure, shortened: as §5
Oryctolagus cuniculus [14] = species on record: Oryctolagus cuniculus; assay: Thrombolytic activity against rabbit fibrinogen assessed as fibrinogen lysis area at 4.5 uM
Procedure, shortened: (§7)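 Equal volumes of 0.3% rabbit fibrinogen and 0.95% agarose in 50 mM sodium barbiturate buffer (pH 7.8), coagulated with thrombin (100 IU/mL). After 30 min at 4 °C, 5 mm wells were punched and 30 µl of sample in NS added per well. Plates incubated and lysis area measured in mm². ANOVA.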

Blood [15] = assay: Inhibition of 1 uM adenosine diphosphate-induced platelet aggregation in rabbit blood; type: functional, Oryctolagus cuniculus; procedure, shortened: as §6
Blood [16] = assay: Inhibition of 10 uM platelet activating factor-induced platelet aggregation in rabbit blood; type: functional, Oryctolagus cuniculus; procedure, shortened: as §6
Blood [17] = assay: Inhibition of 1 uM platelet activating factor-induced platelet aggregation in rabbit blood; type: functional, Oryctolagus cuniculus; procedure, shortened: as §6
Blood [18] = assay: Inhibition of 10 uM adenosine diphosphate-induced platelet aggregation in rabbit blood; type: functional, Oryctolagus cuniculus; procedure, shortened: as §6
[19] = Aqueous stability assessed as decomposition time at pH 7.4; type: physicochemical; settings: buffer; procedure, shortened: as §1
Plasma [20] = assay: Thrombolytic activity in rabbit plasma assessed as euglobulin clot lysis time at 2.2 uM; type: functional, Oryctolagus cuniculus; procedure, shortened: as §2
PC-12 [21] = assay: Radical scavenging activity in rat PC12 cells assessed as inhibition of hydroxyl radical-induced cell damage by MTT assay; type: functional, cell-based; procedure, shortened: as §5
Rattus norvegicus [22] = assay: Thrombolytic activity in Wistar rat assessed as reduction in thrombus weight at 2.5 umol/kg; type: functional; procedure, shortened: as §4
Rattus norvegicus [23] = assay: Thrombolytic activity in Wistar rat assessed as reduction in thrombus weight at 5 umol/kg; type: functional; procedure, shortened: as §4
Oryctolagus cuniculus [24] = species on record: Oryctolagus cuniculus; assay: Thrombolytic activity against rabbit fibrinogen assessed as fibrinogen lysis area at 2.2 uM; procedure, shortened: as §7
Oryctolagus cuniculus [25] = species on record: Oryctolagus cuniculus; assay: Thrombolytic activity against rabbit fibrinogen assessed as fibrinogen lysis area at 1.1 uM; procedure, shortened: as §7
Plasma [26] = assay: Thrombolytic activity in rabbit plasma assessed as euglobulin clot lysis time at 1.1 uM; type: functional, Oryctolagus cuniculus; procedure, shortened: as §2
Rattus norvegicus [27] = assay: Antithrombotic activity in Wistar rat assessed as wet thrombus weight at 20 mg/kg; type: functional; procedure, shortened: as §3
Rattus norvegicus [28] = assay: Antithrombotic activity in Wistar rat assessed as dry thrombus weight at 20 mg/kg; type: functional; procedure, shortened: as §3

In the case of `CC1(C)N(O)C(c2ccc(OCC(=O)O)cc2)=[N+]([O-])C1(C)C`, the Time [1] is reported as greater than 200 h, the Time (Plasma [2]) is reported as 223.11 min and the inhibition (Aorta [3]) is reported as 25.3%. For the same molecule, the dry thrombus weight (Rattus norvegicus [4]) was 6.67 mg, the Activity (Rattus norvegicus [5]) was 38.76 mg and the Activity (Rattus norvegicus [6]) was 12.11 mg. It also gave an EC50 (PC-12 [7]) of 31.6 µM, a Time [8] greater than 200 h and an inhibition (Aorta [9]) of 99%. For the same molecule, the “inhibition (INH)” value (Blood [10]) was 49.33%, the inhibition (Aorta [11]) was 72.4% and the “inhibition (INH)” value (Blood [12]) was 52.45%. The EC50 (PC-12 [13]) was 92.3 µM, the Activity (Oryctolagus cuniculus [14]) was 26.6 mm2 and the “inhibition (INH)” value (Blood [15]) was 50.65%. For the same molecule, the “inhibition (INH)” value (Blood [16]) was 53.8%, the “inhibition (INH)” value (Blood [17]) was 51.4% and the “inhibition (INH)” value (Blood [18]) was 51.98%. It also gave a Time [19] greater than 200 h.
`C[C@H](NC(=O)[C@@H]1CCCN1)C(=O)N[C@@H](CCCCNC(=O)COc1ccc(C2=[N+]([O-])C(C)(C)C(C)(C)N2O)cc1)C(=O)O` showed a Time (Plasma [20]) of 128.8 min, a Time (Plasma [2]) of 102.95 min and an inhibition (Aorta [3]) of 26.6%. For the same molecule, the EC50 (PC-12 [21]) was 99 µM, the Activity (Rattus norvegicus [6]) was 24.2 mg and the EC50 (PC-12 [7]) was 28.8 µM. For the same molecule, the inhibition (Aorta [9]) was 99.1%, the Activity (Rattus norvegicus [22]) was 11.06 mg and the Activity (Rattus norvegicus [23]) was 15.38 mg. It also gave an Activity (Oryctolagus cuniculus [24]) of 216 mm2, an inhibition (Aorta [11]) of 73.9% and an EC50 (PC-12 [13]) of 89 µM. It also gave an Activity (Oryctolagus cuniculus [14]) of 234 mm2, an Activity (Oryctolagus cuniculus [25]) of 197 mm2 and a Time (Plasma [26]) of 149 min.
Work on `CC(=O)Oc1ccccc1C(=O)O` [ASPIRIN] yielded an Activity (Rattus norvegicus [27]) of 24.16 mg and an Activity (Rattus norvegicus [28]) of 4.04 mg.
